Laboratory results published in ChEMBL document CHEMBL4619802, “Discovery and Characterization of Pure RhlR Antagonists against Pseudomonas aeruginosa Infections” (J Med Chem, 2020).

What was measured:
[1] = biological target: T1, HTH-type quorum-sensing regulator RhlR (Pseudomonas aeruginosa (strain ATCC 15692 / PAO1 / 1C / PRS 101 / LMG12228)) (UniProt P54292); experiment: Agonist activity at Pseudomonas aeruginosa RhlR expressed in Escherichia coli DH5alpha assessed as relative protein activity at 100 uM incubated for 1.5 hrs by luminescence reporter gene assay relative to control
T1 sequence (whole entry): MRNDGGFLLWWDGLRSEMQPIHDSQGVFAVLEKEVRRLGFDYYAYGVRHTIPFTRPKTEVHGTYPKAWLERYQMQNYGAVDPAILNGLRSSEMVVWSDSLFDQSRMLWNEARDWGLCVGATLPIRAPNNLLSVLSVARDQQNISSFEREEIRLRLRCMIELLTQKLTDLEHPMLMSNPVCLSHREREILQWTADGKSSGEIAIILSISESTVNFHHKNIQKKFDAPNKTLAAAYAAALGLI

[2] = biological target: T1, HTH-type quorum-sensing regulator RhlR (Pseudomonas aeruginosa (strain ATCC 15692 / PAO1 / 1C / PRS 101 / LMG12228)); experiment: Antagonist activity at Pseudomonas aeruginosa RhlR expressed in Escherichia coli DH5alpha assessed as relative protein activity at 100 uM incubated for 1.5 hrs in presence of N-butyryl-L-homoserine lactone by luminescence reporter gene assay relative to control; parameters: scale not given: the % may be the effect or the level left
In short: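 E. coli DH5α sdiA mutant carrying RhlR and rhlA::lacZ plasmids, at OD595 0.3 in LB. Compound given with BHL (10 µM per footnote) and 0.4% arabinose, 37 °C for 1.5 h.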

Structure (SMILES)	Activity [1] [%]	Activity [2] [%]
CCCC(O)CC(=O)CCc1ccc(N(C)C)cc1 (centres undefined)	1	74
CCCC(O)CC(=O)CCc1cccc(OC)c1 (centres undefined)	2	90
CCCCC[C@H](O)C#Cc1ccc(F)c(F)c1	4	67
CCCC(O)CC(=O)CCc1ccc(C)cc1 (centres undefined)	1	76
CCCC(O)CC(=O)CCc1ccc(Cl)cc1 (centres undefined)	2	69
CCCC(O)CC(=O)/C=C/c1ccc(O)c(F)c1 (centres undefined)	2	60
CCCC(O)CC(=O)/C=C/c1ccc(Cl)cc1 (centres undefined)	1	64
CCCCCC(O)CCc1ccc(O)c(OC)c1 (centres undefined)	2	45
CCCC[C@H](O)C#Cc1ccc(F)c(F)c1	2	64
CCCC(O)CC(=O)CCc1cccc(O)c1 (centres undefined)	2	81
CCCCCC(O)/C=C/c1ccc(O)c(OC)c1 (centres undefined)	2	41
CCCCCC(O)/C=C/c1ccc(F)c(F)c1 (centres undefined)	5	55
CCCC(O)CC(=O)/C=C/c1ccc(OC)c(OC)c1 (centres undefined)	1	69
CCCC(O)CC(=O)/C=C/c1ccc(O)c(OCC)c1 (centres undefined)	1	91
CCCC(O)CC(=O)CCc1ccc(F)c(F)c1 (centres undefined)	1	49
CCCC(O)CC(=O)CCc1cc(F)cc(OC)c1 (centres undefined)	3	85
CCCC(O)CC(=O)/C=C/c1ccc(F)cc1 (centres undefined)	1	33
CCCC(O)CC(=O)CCc1ccc(OC)cc1 (centres undefined)	2	71
CCCC(O)CC(=O)CCc1ccc(F)cc1 (centres undefined)	2	51
CCCC(O)CC(=O)CCc1ccc(O)c(F)c1 (centres undefined)	1	73
CCCC(O)CC(=O)/C=C/c1cccc(O)c1 (centres undefined)	2	78

Structure (SMILES)	Activity [1] [%]	Activity [2] [%]
CCCC(O)CC(=O)/C=C/c1cc(F)cc(OC)c1 (centres undefined)	3	74
CCCCCC(O)C#Cc1ccc(F)c(F)c1 (racemic)	3	74
CCCC(O)CC(=O)CCc1ccc(F)c(OC)c1 (centres undefined)	1	79
CCCC(O)CC(=O)/C=C/c1ccc(C)cc1 (centres undefined)	2	65
CCCC(O)CC(=O)CCc1ccc(OC)c(OC)c1 (centres undefined)	1	94
CCCC(O)CC(=O)/C=C/c1ccc(C)c(C)c1 (centres undefined)	2	72
CCCC(O)CC(=O)CCc1ccc(O)cc1 (centres undefined)	3	64
CCCCC[C@@H](O)C#Cc1ccc(F)c(F)c1	3	72
CCCC(O)CC(=O)CCc1ccc(O)c(OCC)c1 (centres undefined)	1	98
CCCCCC(=O)CCc1ccc(F)c(F)c1	4	55
CCCC(O)CC(=O)/C=C/c1ccccc1 (centres undefined)	4	93
CCCC(O)CC(=O)CCc1ccccc1 (centres undefined)	4	88
CCCCC(O)C#Cc1ccc(F)c(F)c1 (racemic)	4	71
CCCC(O)CC(=O)/C=C/c1ccc(F)c(OC)c1 (centres undefined)	1	43
CCCC(O)CC(=O)CCc1ccc(C)c(C)c1 (centres undefined)	3	82
CCCCCC(=O)CCc1ccc(O)c(OC)c1	2	49
CCCCCC(=O)/C=C/c1ccc(O)c(OC)c1	2	41
CCCCCCC(O)CC(=O)CCc1ccc(O)c(OC)c1 (centres undefined)	3	83
CCCC[C@@H](O)C#Cc1ccc(F)c(F)c1	3	67
CCCCCC(O)/C=C\c1ccc(O)c(OC)c1 (centres undefined)	3	79
CCCCCC(O)CCc1ccc(F)c(F)c1 (centres undefined)	5	61
